# ChEMBL document CHEMBL1135694, “Optimization of alkylidene hydrazide based human glucagon receptor antagonists. Discovery of the highly potent and orally available 3-cyano-4-hydroxybenzoic acid [1-(2,3,5,6-tetramethylbenzyl)-1H-indol-4-ylmethylene]hydrazide” (J Med Chem, 2002)
# How the values were obtained:
# [1] = target: Glucagon receptor (Homo sapiens, UniProt P47871); assay: In vitro binding affinity for recombinant human glucagon receptor (hGGR) in BHK cells; format: cell-based
# Method in brief: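 Membranes (4 µg) from BHK cells expressing the cloned human glucagon receptor. Compounds were diluted in DMSO, and a glucagon standard curve was run. IC50 given as mean ± SD, n = 3.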
# [2] = Turnover in rat liver microsomes; format: ADME, Microsome
# Method in brief: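 Rat liver microsomes (0.331 mg/mL protein) with 10 µM compound, 1 mM UDP-GA and 1 mM NADPH in KH2PO4 buffer, pH 7.4, at 37 °C. Sampled at 0-30 min (n = 3), stopped with MeCN. Rate was taken from parent disappearance by LC-MS.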
# Chain of Glucagon receptor (P47871 whole entry): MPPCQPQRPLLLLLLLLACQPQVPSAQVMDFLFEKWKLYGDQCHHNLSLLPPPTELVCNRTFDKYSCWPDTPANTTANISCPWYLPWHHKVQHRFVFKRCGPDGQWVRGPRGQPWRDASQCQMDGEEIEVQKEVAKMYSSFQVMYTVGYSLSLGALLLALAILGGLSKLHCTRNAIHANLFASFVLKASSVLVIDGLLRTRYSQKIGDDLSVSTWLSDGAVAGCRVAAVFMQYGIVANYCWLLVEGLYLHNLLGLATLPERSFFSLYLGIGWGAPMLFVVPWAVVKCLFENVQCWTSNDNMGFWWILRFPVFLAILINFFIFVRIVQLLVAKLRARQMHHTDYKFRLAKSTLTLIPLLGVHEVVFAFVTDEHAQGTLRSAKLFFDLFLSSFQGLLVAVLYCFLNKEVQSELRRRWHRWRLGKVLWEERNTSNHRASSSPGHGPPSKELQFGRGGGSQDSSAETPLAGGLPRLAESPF
SMILES,IC50 [1],Metabolism [2]
CC(C)CS(=O)(=O)c1ccc(/C=N/NC(=O)c2ccc(O)c(Cl)c2)c2ccccc12,0.181 µM,110 pmol/min/mg
COc1ccc2oc(C(=O)Nc3ccc(/C=N/NC(=O)c4ccc(O)c(Cl)c4)c(OC)c3)cc2c1,0.0906 µM,31 pmol/min/mg
O=C(N/N=C/c1ccc(NC(=O)C2CCCC2)c2ccccc12)c1ccc(O)c(Cl)c1,0.0388 µM,134 pmol/min/mg
CN(C)CCN(C)C(=O)Cc1ccc(/C=N/NC(=O)c2ccc(O)c(Cl)c2)c2ccccc12,0.441 µM,
CN(C)CCN(Cc1ccccc1)C(=O)Cc1ccc(/C=N/NC(=O)c2ccc(O)c(Cl)c2)c2ccccc12,0.0062 µM,
COc1cc(NC(=O)Cc2cccc(C(F)(F)F)c2)ccc1/C=N/NC(=O)c1ccc(O)c(C#N)c1,0.0478 µM,51 pmol/min/mg
NC(=O)[C@H](Cc1ccccc1)NCc1ccc(/C=N/NC(=O)c2ccc(O)c(Cl)c2)c2ccccc12,0.0618 µM,178 pmol/min/mg
O=C(COc1ccc(/C=N/NC(=O)c2ccc(O)c(Cl)c2)c2ccccc12)NC1CCN(Cc2ccccc2)C1 (stereo not given),0.0893 µM,187 pmol/min/mg
O=C(N/N=C/c1ccc(CS(=O)(=O)C2CCCC2)c2ccccc12)c1ccc(O)c(Cl)c1,0.221 µM,
CC(C)S(=O)(=O)Cc1ccc(/C=N/NC(=O)c2ccc(O)c(C#N)c2)c2ccccc12,0.163 µM,31 pmol/min/mg
COc1cc(/C=N/NC(=O)c2ccc(O)c(Cl)c2)cc(Cl)c1OCCN1CCc2ccccc2C1,0.485 µM,
CCN(CC)C(=O)Cn1ccc2c(/C=N/NC(=O)c3ccc(O)c(Cl)c3)cccc21,2.54 µM,165 pmol/min/mg
CCN(CC)C(=O)c1ccc(/C=N/NC(=O)c2ccc(O)c(Cl)c2)c2ccccc12,0.0354 µM,124 pmol/min/mg
O=C(N/N=C/c1cn(Cc2ccc(OC(F)F)cc2)c2ccccc12)c1ccc(O)c(Cl)c1,0.305 µM,
O=C(N/N=C/c1cccc2c1ccn2Cc1ccc(C(F)(F)F)cc1)c1ccc(O)c(Cl)c1,0.0338 µM,116 pmol/min/mg
O=C(N/N=C/c1ccc(CO)c2ccccc12)c1ccc(O)c(Cl)c1,0.0411 µM,75 pmol/min/mg
O=C(N/N=C/c1cccc2c(CO)cccc12)c1ccc(O)c(Cl)c1,0.2 µM,225 pmol/min/mg

SMILES,IC50 [1],Metabolism [2]
O=C(N/N=C/c1ccc(CC(=O)N2CCN(Cc3ccc(Cl)cc3)CC2)c2ccccc12)c1ccc(O)c(Cl)c1,0.0046 µM,101 pmol/min/mg
O=C(N/N=C/c1ccc(OCCNCc2ccccc2OC(F)(F)F)c2ccccc12)c1ccc(O)c(Cl)c1,0.0543 µM,233 pmol/min/mg
CC(C)c1ccc(Cn2ccc3c(/C=N/NC(=O)c4ccc(O)c(Cl)c4)cccc32)cc1,0.023 µM,48 pmol/min/mg
CC(C)S(=O)(=O)c1ccc(/C=N/NC(=O)c2ccc(O)c(Cl)c2)c2ccccc12,0.357 µM,110 pmol/min/mg
O=C(N/N=C/c1ccc2c(ccn2Cc2ccc(OC(F)(F)F)cc2)c1)c1ccc(O)c(Cl)c1,0.286 µM,
COc1cc(/C=N/NC(=O)c2ccc(O)c(Cl)c2)ccc1NC(=O)COc1ccc(OC(F)(F)F)cc1,0.073 µM,136 pmol/min/mg
COCc1ccc(/C=N/NC(=O)c2ccc(O)c(Cl)c2)c2ccccc12,0.0755 µM,
COc1cc(NC(=O)Cc2ccc(Cl)cc2)ccc1/C=N/NC(=O)c1ccc(O)c(C#N)c1,0.0287 µM,
N#Cc1cc(C(=O)N/N=C/c2ccc(CO)c3ccccc23)ccc1O,0.0298 µM,37 pmol/min/mg
O=C(N/N=C/c1cn(Cc2ccccc2)c2ccccc12)c1ccc(O)c(Cl)c1,0.615 µM,
COc1cc(OCCNCc2ccc(C(F)(F)F)cc2)ccc1/C=N/NC(=O)c1ccc(O)c(Cl)c1,0.133 µM,
O=C(N/N=C/c1ccc(CC(=O)N2CCN(Cc3ccccc3)CC2)c2ccccc12)c1ccc(O)c(Cl)c1,0.0092 µM,359 pmol/min/mg
O=C(N/N=C/c1ccc(CN2CCN(Cc3ccc(Cl)cc3)CC2)c2ccccc12)c1ccc(O)c(Cl)c1,0.0967 µM,51 pmol/min/mg
O=C(N/N=C/c1cccc2c1ccn2Cc1ccc(OC(F)(F)F)cc1)c1ccc(O)c(Cl)c1,0.0229 µM,
COc1cc(NC(=O)CCc2ccc(C(F)(F)F)cc2)ccc1/C=N/NC(=O)c1ccc(O)c(Cl)c1,0.0335 µM,
O=C(N/N=C/c1ccc(O)c2ccccc12)c1ccc(O)c(Cl)c1,0.203 µM,
O=C(COc1ccc(/C=N/NC(=O)c2ccc(O)c(Cl)c2)c2ccccc12)Nc1ccc(Cl)cc1,0.0517 µM,

# Other lines, results leading:
IC50 [1],Metabolism [2],SMILES
0.0058 µM,,Cc1cc(C)c(Cn2ccc3c(/C=N/NC(=O)c4ccc(O)c(Cl)c4)cccc32)c(C)c1
0.0066 µM,44 pmol/min/mg,O=C(N/N=C/c1ccc(OCC(=O)N2CC=C(c3ccc(Br)cc3)CC2)c2ccccc12)c1ccc(O)c(Cl)c1
0.0059 µM,32 pmol/min/mg,O=C(N/N=C/c1ccc(C(=O)NCCc2ccc(Cl)cc2)c2ccccc12)c1ccc(O)c(Cl)c1
0.0157 µM,,COc1cc(NC(=O)CCc2ccc(C(F)(F)F)cc2)ccc1/C=N/NC(=O)c1ccc(O)c(C#N)c1
0.0074 µM,279 pmol/min/mg,CCC1CCCCN1C(=O)Cc1ccc(/C=N/NC(=O)c2ccc(O)c(Cl)c2)c2ccccc12 (stereo not given)
0.0083 µM,267 pmol/min/mg,CC1CCCCN1C(=O)Cc1ccc(/C=N/NC(=O)c2ccc(O)c(Cl)c2)c2ccccc12 (stereo not given)
0.0191 µM,606 pmol/min/mg,CN(C)c1ccc(C(=O)n2cc(/C=N/NC(=O)c3ccc(O)c(C#N)c3)c3ccccc32)cc1
0.0116 µM,65 pmol/min/mg,CC1CCCCN1C(=O)Cc1ccc(/C=N/NC(=O)c2ccc(O)c(C#N)c2)c2ccccc12 (stereo not given)
0.0034 µM,,O=C(N/N=C/c1ccc(N(C(=O)C2CCCC2)C(=O)C2CCCC2)c2ccccc12)c1ccc(O)c(Cl)c1
0.0165 µM,130 pmol/min/mg,CCN(CC)C(=O)Cc1ccc(/C=N/NC(=O)c2ccc(O)c(C#N)c2)c2ccccc12
0.0145 µM,23 pmol/min/mg,COc1cc(NC(=O)CSc2ccc(OC(F)(F)F)cc2)ccc1/C=N/NC(=O)c1ccc(O)c(Cl)c1
0.0123 µM,160 pmol/min/mg,O=C(N/N=C/c1ccc(CC(=O)N2CCN(c3ccc(F)cc3)CC2)c2ccccc12)c1ccc(O)c(Cl)c1
0.0079 µM,178 pmol/min/mg,O=C(N/N=C/c1ccc(CC(=O)N2CCN(c3ccccc3F)CC2)c2ccccc12)c1ccc(O)c(Cl)c1
0.0226 µM,323 pmol/min/mg,CCN(CC)C(=O)Cc1ccc(/C=N/NC(=O)c2ccc(O)c(Cl)c2)c2ccccc12
0.0061 µM,50 pmol/min/mg,N#Cc1cc(C(=O)N/N=C/c2ccc(OCC(=O)N3CC=C(c4ccc(Br)cc4)CC3)c3ccccc23)ccc1O
0.0212 µM,107 pmol/min/mg,COc1cc(NC(=O)CCc2ccc(C(F)(F)F)cc2)ccc1/C=N/NC(=O)c1ccc(O)c(Cl)c1.O
0.0113 µM,77 pmol/min/mg,O=C(N/N=C/c1ccc(C(=O)N2CCN(Cc3ccc(Cl)cc3)CC2)c2ccccc12)c1ccc(O)c(Cl)c1
0.0147 µM,,O=C(N/N=C/c1ccc(OCCNCc2ccc(Cl)c(Cl)c2)c2ccccc12)c1ccc(O)c(Cl)c1
0.0064 µM,136 pmol/min/mg,N#Cc1cc(C(=O)N/N=C/c2cn(C(=O)CC3CCCC3)c3ccccc23)ccc1O
0.0129 µM,,O=C(N/N=C/c1cccc2c(OCc3ccc(OC(F)(F)F)cc3)cccc12)c1ccc(O)c(Cl)c1
0.0114 µM,,O=C(N/N=C/c1ccc(OCC(=O)N2CCC(O)(c3ccc(Br)cc3)CC2)c2ccccc12)c1ccc(O)c(Cl)c1
